pIC50: −log10 of the molar value. Activity calls are given as the source filed them. No cut-off for these calls is given here.
Columns and labels:
RAW264.7 [1] = test: Inhibition of IFN-gamma/LPS-induced PGE2 production in mouse RAW264.7 cells at 50 uM after 17 to 20 hrs by EIA method; format: functional
How it was run: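 In RAW 264.7 cells seeded at 4 × 10⁵/well and attached for 2 h at 37 °C, compound was added with LPS, using 0.1% final DMSO as vehicle. Incubation ran 17–20 h at 37 °C, 5% CO₂. Supernatant PGE₂ was quantified by EIA from a standard curve and expressed as percent inhibition at a single test concentration.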

[2] = Cytotoxicity against mouse RAW264.7 cells assessed as cell viability by MTT assay; format: cell-based; design: concentration or dose not given beside the values; conditions: read-out: Activity
How it was run: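 After the 17–20 h LPS co-treatment of RAW 264.7 cells (0.1% DMSO vehicle), the supernatant was removed and MTT (0.05 mg/mL) was added. Cells were held at 37 °C for 4 h. Formazan was dissolved in 100% DMSO and absorbance was read at 570 nm. Results are given as % viability. Culture viability before use was >95% by trypan blue.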

RAW264.7 [3] = test: Inhibition of IFN-gamma/LPS-induced PGE2 production in mouse RAW264.7 cells after 17 to 20 hrs by EIA method; format: functional, cell-based
How it was run: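 RAW 264.7 cells (4 × 10⁵/well) attached for 2 h at 37 °C, 5% CO₂. They were then co-incubated with LPS and compound in DMSO (0.1% final) for 17–20 h. Supernatant PGE₂ was measured by EIA against a standard curve. Dose-response testing spanned 0.78 to 50; group differences were tested by one-way ANOVA with Dunnett's test.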

RAW264.7 [4] = test: Inhibition of IFN-gamma/LPS-induced nitric oxide production in mouse RAW264.7 cells by Griess assay; format: functional, cell-based

Row | SMILES | inhibition at 50 µM (RAW264.7 [1]) | viability [2] | pIC50 (RAW264.7 [3]) | inhibition (RAW264.7 [1]) | pIC50 (RAW264.7 [4])
1 | COc1cc(O)c(C(=O)/C=C/c2ccc(Br)cc2)cc1CC=C(C)C | 70% | > 100% | – | – | –
2 | COc1ccc2c(=O)c(OCC=C(C)C)c(-c3ccc(OC)c(OC)c3)oc2c1 | 58% | > 100% | – | – | –
3 | CS(=O)(=O)Nc1ccc([N+](=O)[O-])cc1OC1CCCCC1 [NS-398] | 97% | > 100% | 7.00 | – | –
4 | COc1ccc(C(=O)/C=C/c2ccc(OC)c(OC)c2)c(O)c1 | 75% | > 100% | – | – | –
5 | COc1cc2c(cc1CC=C(C)C)C(=O)/C(=C/c1ccc(C)cc1)O2 | – | > 100% | – | inactive | –
6 | COc1cc(O)c(C(=O)/C=C/c2ccc(O)c(O)c2)cc1CC=C(C)C | 61% | > 100% | – | – | –
7 | COc1ccc(C(=O)/C=C/c2ccc(C)cc2)c(O)c1 | – | 97% | – | inactive | –
8 | COc1ccc2c(c1)O/C(=C\c1ccc(OC)c(OC)c1)C2=O | 76% | > 100% | – | – | –
9 | COc1ccc2c(=O)c(O)c(-c3ccc(C)cc3)oc2c1 | 70% | 78% | – | – | –
10 | COc1cc(O)c(C(=O)/C=C/c2ccc(OC)c(OC)c2)cc1CC=C(C)C | 90% | > 100% | 5.68 | – | 4.86
11 | COc1ccc2c(=O)c(OCC=C(C)C)c(-c3ccc(C)cc3)oc2c1 | 41% | > 100% | – | – | –
12 | COc1cc(O)c(C(=O)/C=C/c2ccc(C)cc2)cc1CC=C(C)C | 64% | > 100% | – | – | –
13 | COc1cc(O)c(C(=O)/C=C/c2cccc(-c3ccc(F)cc3)c2)cc1CC=C(C)C | – | > 100% | – | inactive | –
14 | COc1ccc2c(c1)O/C(=C\c1ccc(C)cc1)C2=O | 78% | > 100% | – | – | –
15 | COc1cc2c(cc1CC=C(C)C)C(=O)/C(=C/c1ccc(OC)c(OC)c1)O2 | 83% | > 100% | – | – | –
16 | COc1cc(O)c(C(=O)/C=C/c2ccc(-c3ccc(F)cc3)cc2)cc1CC=C(C)C | 63% | > 100% | – | – | –
17 | CC(C)=CCOc1ccc2c(c1)O/C(=C\c1ccc(C)cc1)C2=O | 43% | > 100% | – | – | –
18 | COc1ccc2c(=O)c(O)c(-c3ccc(OC)c(OC)c3)oc2c1 | 80% | 82% | – | – | –
19 | CC(C)=CCOc1ccc(/C=C2\Oc3ccccc3C2=O)cc1 | 77% | > 100% | – | – | –

Reference: ChEMBL document CHEMBL3352056, “Inhibition of prostaglandin E(2) production by synthetic minor prenylated chalcones and flavonoids: synthesis, biological activity, crystal structure, and in silico evaluation” (Bioorg Med Chem Lett, 2014)
